Laboratory results: ChEMBL document CHEMBL1671686, “Carbapenem-resistant KPC-2-producing Escherichia coli in a Tel Aviv Medical Center, 2005 to 2008” (2010)
Values after ≈ are worked out from the molar mass of the structure shown.

Legend:
Format in all cases: functional
[1] = tested on: Escherichia coli; experiment: Antimicrobial activity against Escherichia coli DH10B by vitek-2 method; details: K-12 DH10B
Summary of the method: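 Plasmid-free recipient E. coli DH10B, used as the host for electroporation transformants, was tested for susceptibility on the automated Vitek-2 system.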

[2] = tested on: Escherichia coli; experiment: Antimicrobial activity against Escherichia coli isolate 339 expressing beta-lactamase KPC2, TEM and PFGE cluster 5 isolated from peritoneal fluid of patient by vitek-2 method
[3] = tested on: Escherichia coli; experiment: Antimicrobial activity against Escherichia coli isolate 339T expressing beta-lactamase KPC2 and PFGE cluster 5 isolated from peritoneal fluid of patient by vitek-2 method
[4] = tested on: Escherichia coli; experiment: Antimicrobial activity against Escherichia coli isolate 360 expressing beta-lactamase KPC2, CTX-M-15, OXA-9, TEM and PFGE cluster 1 isolated from urine of patient by vitek-2 method; details: isolate 360, Urine
[5] = tested on: Escherichia coli; experiment: Antimicrobial activity against Escherichia coli isolate 360T expressing beta-lactamase KPC2, OXA-9 and PFGE cluster 1 isolated from urine of patient by vitek-2 method
[6] = tested on: Escherichia coli; experiment: Antimicrobial activity against Escherichia coli isolate 386 expressing beta-lactamase KPC2, CTX-M-15, OXA-9, TEM and PFGE cluster 1 isolated from wound of patient by vitek-2 method
[7] = tested on: Escherichia coli; experiment: Antimicrobial activity against Escherichia coli isolate 386T expressing beta-lactamase KPC2, OXA-9 and PFGE cluster 1 isolated from wound of patient by vitek-2 method
[8] = tested on: Escherichia coli; experiment: Antimicrobial activity against Escherichia coli isolate 540 expressing beta-lactamase KPC2, TEM and PFGE cluster 4 isolated from synovial fluid of patient by vitek-2 method
[9] = tested on: Escherichia coli; experiment: Antimicrobial activity against Escherichia coli isolate 543 expressing beta-lactamase KPC2, CTX-M-15, TEM and PFGE cluster 4 isolated from synovial fluid of patient by vitek-2 method
[10] = tested on: Escherichia coli; experiment: Antimicrobial activity against Escherichia coli isolate 543T expressing beta-lactamase KPC2 and PFGE cluster 4 isolated from synovial fluid of patient by vitek-2 method
[11] = tested on: Escherichia coli; experiment: Antimicrobial activity against Escherichia coli isolate 544 expressing beta-lactamase KPC2, TEM and PFGE cluster 4 isolated from abscess of patient by vitek-2 method
[12] = tested on: Escherichia coli; experiment: Antimicrobial activity against Escherichia coli isolate 547 expressing beta-lactamase KPC2, TEM and PFGE cluster 4 isolated from blood of patient by vitek-2 method
[13] = tested on: Escherichia coli; experiment: Antimicrobial activity against Escherichia coli isolate 547T expressing beta-lactamase KPC2 and PFGE cluster 4 isolated from blood of patient by vitek-2 method
[14] = tested on: Escherichia coli; experiment: Antimicrobial activity against Escherichia coli isolate 1679 expressing beta-lactamase KPC2, SHV-12, TEM and PFGE cluster 6 isolated from peritoneal fluid of patient by vitek-2 method
[15] = tested on: Escherichia coli; experiment: Antimicrobial activity against Escherichia coli isolate 1679T expressing beta-lactamase KPC2, TEM and PFGE cluster 6 isolated from peritoneal fluid of patient by vitek-2 method
[16] = tested on: Escherichia coli; experiment: Antimicrobial activity against Escherichia coli isolate 157 expressing beta-lactamase KPC2, CTX-M-15, TEM and PFGE cluster 3 isolated from urine of patient by vitek-2 method; details: isolate 157, Urine
[17] = tested on: Escherichia coli; experiment: Antimicrobial activity against Escherichia coli isolate 157T expressing beta-lactamase KPC2 and PFGE cluster 3 isolated from urine of patient by vitek-2 method
[18] = tested on: Escherichia coli; experiment: Antimicrobial activity against Escherichia coli isolate 329 expressing beta-lactamase KPC2, CTX-M-2, TEM and PFGE cluster 2 isolated from blood of patient by vitek-2 method
[19] = tested on: Escherichia coli; experiment: Antimicrobial activity against Escherichia coli isolate 329T expressing beta-lactamase KPC2 and PFGE cluster 2 isolated from blood of patient by vitek-2 method

Row | Structure (SMILES) | MIC [1] [µg/mL] | MIC [2] [µg/mL] | MIC [3] [µg/mL] | MIC [4] [µg/mL] | MIC [5] [µg/mL] | MIC [6] [µg/mL] | MIC [7] [µg/mL] | MIC [8] [µg/mL] | MIC [9] [µg/mL] | MIC [10] [µg/mL] | MIC [11] [µg/mL] | MIC [12] [µg/mL] | MIC [13] [µg/mL] | MIC [14] [µg/mL] | MIC [15] [µg/mL] | MIC [16] [µg/mL] | MIC [17] [µg/mL] | MIC [18] [µg/mL] | MIC [19] [µg/mL]
1 | CO/N=C(\C(=O)N[C@@H]1C(=O)N2C(C(=O)[O-])=C(C[N+]3(C)CCCC3)CS[C@H]12)c1csc(N)n1 | 0.125 (≈ 0.26 µM) | – | – | – | – | – | – | – | – | – | – | – | – | – | – | – | – | – | –
2 | NCC[C@H](O)C(=O)N[C@@H]1C[C@H](N)[C@@H](O[C@H]2O[C@H](CN)[C@@H](O)[C@H](O)[C@H]2O)[C@H](O)[C@H]1O[C@H]1O[C@H](CO)[C@@H](O)[C@H](N)[C@H]1O [AMIKACIN] | < 1 | 4 (≈ 6.83 µM) | < 2 | 32 (≈ 54.6 µM) | > 64 | > 64 | > 64 | 16 (≈ 27.3 µM) | > 64 | 16 (≈ 27.3 µM) | 8 (≈ 13.7 µM) | 16 (≈ 27.3 µM) | 16 (≈ 27.3 µM) | < 2 | 16 (≈ 27.3 µM) | 8 (≈ 13.7 µM) | < 2 | 32 (≈ 54.6 µM) | < 2
3 | C[C@H]1[C@H](NC(=O)/C(=N\OC(C)(C)C(=O)O)c2csc(N)n2)C(=O)N1S(=O)(=O)O [AZTREONAM] | < 1 | – | – | – | – | – | – | – | – | – | – | – | – | – | – | – | – | – | –
4 | CC(C)(O/N=C(\C(=O)N[C@@H]1C(=O)N2C(C(=O)[O-])=C(C[n+]3ccccc3)CS[C@H]12)c1csc(N)n1)C(=O)O [CEFTAZIDIME] | < 0.25 | 4 (≈ 7.32 µM) | 16 (≈ 29.3 µM) | > 64 | 16 (≈ 29.3 µM) | > 64 | 16 (≈ 29.3 µM) | 4 (≈ 7.32 µM) | 16 (≈ 29.3 µM) | 16 (≈ 29.3 µM) | 16 (≈ 29.3 µM) | 4 (≈ 7.32 µM) | 16 (≈ 29.3 µM) | > 64 | > 64 | > 64 | 16 (≈ 29.3 µM) | > 64 | 16 (≈ 29.3 µM)
5 | CO/N=C(\C(=O)N[C@@H]1C(=O)N2C(C(=O)O)=C(CSc3nc(=O)c(O)nn3C)CS[C@H]12)c1csc(N)n1 [CEFTRIAXONE] | < 0.25 | > 64 | 8 (≈ 14.4 µM) | > 64 | 8 (≈ 14.4 µM) | > 64 | 8 (≈ 14.4 µM) | > 64 | > 64 | 16 (≈ 28.9 µM) | 32 (≈ 57.7 µM) | > 64 | 8 (≈ 14.4 µM) | 32 (≈ 57.7 µM) | 8 (≈ 14.4 µM) | > 64 | > 64 | > 64 | 16 (≈ 28.9 µM)
